In the library only some 2.2% were active in any assay of this set; here they are far more common.
HCV NS3 hel inh = inhibitors of HCV NS3 helicase, primary screen, biochemical, Cy5 molecular beacon fluorescence | 290,000 compounds, 0.56% hits | Hepatitis C virus NS3 helicase | AID 1800, 2009 | NS3 helicase DNA unwinding | inhibition, % at 10.9 µM;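 active means inhibition above the mean of all tested compounds plus 3 SD, set per campaign, cut at about 35% in these data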
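System: HCV NS3 helicase fragment; control set: DMSO and thioflavine S; technique: Cy5 fluorescence at 0 and 60 min, beacon hairpin quenching; reagent: beacon DNA duplex substrate plus ATP; replicates: singlicate; schedule: 1 h reaction at 25 °C, ATP-initiated; medium: MOPS buffer pH 6.5 with MgCl2, DTT, Tween20, BSA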
DNA FID counter-1 = compounds displacing fluorescent DNA intercalator, primary screen, artefact control for HCV NS3 helicase inhibitor project, biochemical, FID fluorescence; DNA fluorescent intercalator displacement; 290,000 compounds, 0.17% hits; AID 1845, 2009; inhibition, % at 7.9 µM;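 further: higher means more ethidium bromide displaced from hairpin DNA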
DAGLB inhibitor = DAGLB lipase inhibitors, primary screen, biochemical, fluorescence, HTS; Diacylglycerol lipase-beta (Homo sapiens), Q8NCG7; HEK293T DAGLB membrane lysate, EnzChek fluorogenic substrate; inhibition, % at 5.17 µM; 340,000 compounds, 0.059% hits; in the data active means inhibition above about 34%
core dimer inh = inhibitors of HCV core protein dimerization, primary screen, biochemical, TR-FRET, high-throughput. AID 1899, 2009. TR-FRET GST/Flag-core106 dimerization, 1536-well. 300,000 compounds, 0.33% hits. inhibition, % at 5 µM;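 active means inhibition above the mean of all tested compounds plus 3 SD, set per screening campaign, cut at about 45% in these data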
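assay system = GST-tagged and Flag-tagged HCV core protein residues 1-106 | controls = unlabelled core106 and no-GST-core106 wells | incubation = compound-protein-antibody incubation 4 h at 22.5 °C | probe or stimulus = Eu donor and XL665 acceptor anti-tag antibodies | read-out = % inhibition based on acceptor/donor emission ratio | signal = TR-FRET 671 and 617 nm emission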
GPR7 antag = GPR7 receptor antagonists, primary screen, cell-based, fluorescence, single concentration; Neuropeptides B/W receptor type 1 (Homo sapiens), P48145; GPR7-expressing cells, fluorescence antagonist assay; inhibition, % at 4.4 µM; 290,000 compounds, 1.1% hits; in the data active means inhibition above about 16%, passing the limit was not always enough;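 further: cells stimulated with the agonist NPW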
Target sequence (P48145 whole entry, looked up): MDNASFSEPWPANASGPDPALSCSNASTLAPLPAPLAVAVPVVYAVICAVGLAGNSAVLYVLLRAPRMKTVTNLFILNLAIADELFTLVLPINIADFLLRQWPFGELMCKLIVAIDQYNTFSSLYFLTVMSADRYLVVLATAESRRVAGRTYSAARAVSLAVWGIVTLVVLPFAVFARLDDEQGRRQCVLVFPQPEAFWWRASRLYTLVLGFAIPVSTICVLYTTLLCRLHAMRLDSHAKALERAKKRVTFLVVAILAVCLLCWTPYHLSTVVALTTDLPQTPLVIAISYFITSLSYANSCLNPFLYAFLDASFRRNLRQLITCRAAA
GRK2 inh = compounds blocking aptamer binding on GRK2 – biochemical, human GRK2, bead flow cytometry, HTS, primary screen; inhibition of aptamer binding, % at 10 µM; Beta-adrenergic receptor kinase 1 (Homo sapiens), P25098; FAM-aptamer displacement from GRK2; 330,000 compounds, 0.59% hits; AID 488847, 2010;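 active means inhibition of aptamer binding above 40%, roughly 3 SD of noise, on plates passing a quality check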;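 further: median bead fluorescence of bound FAM aptamer so fluorescent compounds give negative values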
NS3 helicase cf = HCV NS3 helicase inhibitors, retest, confirmation, biochemical, Cy5 molecular beacon fluorescence, triplicate | NS3 helicase DNA unwinding | inhibition, % at 10.9 µM | 1,600 compounds, 31% hits | shares compounds with HCV NS3 hel inh;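 active means inhibition above the mean of all tested compounds plus 3 SD, cutoff set per campaign, cut at about 36% in these data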
DNA FID counter-2 = compounds displacing fluorescent DNA intercalator, artefact control for HCV NS3 helicase inhibitor project, biochemical, FID fluorescence, triplicate | shares compounds with HCV NS3 hel inh | DNA fluorescent intercalator displacement | inhibition, % at 7.9 µM | 1,600 compounds, 4% hits | AID 1945, 2009;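 further: higher means more displacement of ethidium bromide from the DNA hairpin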
DNA FID DR = compounds displacing fluorescent intercalator from DNA, dose response, counter-screen for HCV NS3 helicase inhibitor project, biochemical, fluorescence; shares compounds with HCV NS3 hel inh; fluorescent intercalator displacement from DNA; IC50, µM; 120 tested, under 10 active; call rule not given here
Each line names hits and unclear results; the compound was inactive in the other large screens (follow-up assays come after a bar, where shown). Unless noted, no stated cut-off is given here; in the data, active means inhibition above about 37%; inactive means the rest.

O=C(Nc1ccc(NC(=O)c2ccccc2Cl)nc1)c1ccco1	none
COc1cccc(CC2(CO)CCCN(Cc3cc4ccccc4[nH]3)C2)c1 (stereo unspecified)	none
Cn1ccnc1Sc1ccc(/C=N/NC(=O)c2ccccc2O)cc1[N+](=O)[O-]	HCV NS3 hel inh 47 | NS3 helicase cf inactive | DNA FID counter-2 inactive
O=C(N/C(=C\c1ccccc1)C(=O)N1CCOCC1)c1ccccc1Cl	HCV NS3 hel inh 36.3 | NS3 helicase cf inactive | DNA FID counter-2 inactive
Cc1cccc(CSc2nc3sc(C)c(C)c3c(=O)n2Cc2ccco2)c1	HCV NS3 hel inh 39.2 | NS3 helicase cf inactive | DNA FID counter-2 inactive
Cc1sc(NC(=S)NC(=O)c2ccco2)c(C#N)c1C	none
Cc1ccccc1NS(=O)(=O)c1nnc(NC(=O)c2ccccc2C)s1	none
Cc1ccc(S(=O)(=O)N2CCCC(C)C2)cc1 (stereo unspecified)	none
CCc1nnc(NS(=O)(=O)c2ccc(NC(=O)c3ccccc3O)cc2)s1	none
CCn1cc(CN2CCCC(C(=O)c3ccc(-c4ccccc4)c(F)c3)C2)cn1 (stereo unspecified)	none
N#C/C(=C/c1ccc(-c2cc(C(=O)O)cc(C(=O)O)c2)o1)c1nc2ccccc2s1	HCV NS3 hel inh 36 (no result: DAGLB inhibitor) | NS3 helicase cf 82 | DNA FID counter-2 inactive
CN1CCN(CC(=O)N(C)c2nc(-c3ccccc3)cs2)CC1	HCV NS3 hel inh 49.3 | NS3 helicase cf inactive | DNA FID counter-2 inactive
Cc1ccc(/C=C2\Oc3cc(OCC(=O)NN)ccc3C2=O)o1	HCV NS3 hel inh 39.5 (no result: core dimer inh) | NS3 helicase cf inactive | DNA FID counter-2 inactive
COc1ccccc1CNC(=O)/C=C/c1ccc(Br)o1	none
CC1CCc2c(sc(NC(=O)CSc3nnc(-c4ccccc4)o3)c2C#N)C1 (stereo unspecified)	HCV NS3 hel inh 47 | NS3 helicase cf inactive | DNA FID counter-2 inactive
COc1cccc(CN2C(=NC(=O)C3CCCO3)SC3CS(=O)(=O)CC32)c1 (stereo unspecified)	none (no result: HCV NS3 hel inh, DNA FID counter-1, core dimer inh, GPR7 antag, GRK2 inh)
Cc1cc(OCc2cc(C(=O)N(C)C3CCOC3)no2)cc(C)c1Cl (stereo unspecified)	none
Cc1nn(CCc2nc(-c3ccco3)cs2)c2[nH]c(=O)cc(C(F)(F)F)c12	HCV NS3 hel inh 46 | NS3 helicase cf 72 | DNA FID counter-2 inactive
Cc1sc(NC(=O)c2ccco2)c(C(c2cccnc2)N2CCN(CCO)CC2)c1C (stereo unspecified)	none
COc1nc(-c2ccc(C)cc2)ccc1-c1noc(-c2ccco2)n1	HCV NS3 hel inh 40 | NS3 helicase cf inactive | DNA FID counter-2 inactive
C=CCSC1=N/C(=C\c2cc(OCC)c(OC(C)=O)c([N+](=O)[O-])c2)C(=O)S1	HCV NS3 hel inh 49.6 | NS3 helicase cf 91.8 | DNA FID counter-2 inactive
CC1=NNC(=O)C1CCC(=O)N/N=C/c1ccccc1 (stereo unspecified)	none
COc1cccc(CN(C)C(=O)c2ccccc2SCC(=O)N2CCCC2)c1	none (no result: HCV NS3 hel inh, DNA FID counter-1, GPR7 antag)
COc1ccc(N2CCN(C(=O)CC(C)S(=O)(=O)c3ccc4c(c3)NC(=O)CO4)CC2)cc1 (stereo unspecified)	none
CCOc1ccc(C(=O)N2CCN(c3cnn(-c4ccccc4)c(=O)c3Cl)CC2)cc1	HCV NS3 hel inh 40.0 | NS3 helicase cf inactive | DNA FID counter-2 inactive
O=C1C(=O)N(Cc2ccco2)C(c2cccc(Cl)c2)/C1=C(\O)c1ccc2c(c1)OCCO2 (stereo unspecified)	HCV NS3 hel inh 46.7 | NS3 helicase cf 83.0 | DNA FID counter-2 inactive | DNA FID DR inactive
Cc1cc(=O)[nH]c(N/N=C/c2cc(C)n(CC(F)(F)F)c2C)n1	none
Cc1ccccc1-n1nc2c(c1NC(=O)C1CC1)CS(=O)(=O)C2	none (no result: HCV NS3 hel inh, DNA FID counter-1, core dimer inh, GPR7 antag, GRK2 inh)
CC(=O)OCC1=C(C(=O)O)N2C(=O)C(NC(=O)c3ccc(COc4c(C)cccc4Cl)o3)C2SC1 (stereo unspecified)	HCV NS3 hel inh 38 | NS3 helicase cf 46 | DNA FID counter-2 inactive
COc1ccccc1N/C(N)=N/c1nc(C)cc(C)n1	none
COc1cc([N+](=O)[O-])cc(/C=N/NC(=O)C(C)Nc2cccc3ccccc23)c1O (stereo unspecified)	HCV NS3 hel inh 36.6 | NS3 helicase cf 38.8 | DNA FID counter-2 inactive
CC(=O)c1sc(NC(=O)c2ccc(COc3ccccc3Cl)o2)nc1C	HCV NS3 hel inh 41.7 | NS3 helicase cf inactive | DNA FID counter-2 inactive
C/C(CC(=O)Nc1ccc(Cl)c(C(F)(F)F)c1)=N\NC(=O)c1ccccc1O	HCV NS3 hel inh 40.6 | NS3 helicase cf inactive | DNA FID counter-2 inactive
COc1ccc(OC)c(NC(=O)CSc2ccc(-c3ccco3)nn2)c1	HCV NS3 hel inh 45 | NS3 helicase cf inactive | DNA FID counter-2 inactive
Cc1c(NC(=O)COC(=O)c2ccccc2Cl)c(=O)n(-c2ccccc2)n1C	HCV NS3 hel inh 108 | NS3 helicase cf inactive | DNA FID counter-2 inactive
Cn1c(=O)c2c(ncn2CC2OCCO2)n(C)c1=O	none
O=C(NNC1CC(=O)N(c2ccccc2)C1=O)c1ccc(COc2ccccc2Cl)o1 (stereo unspecified)	HCV NS3 hel inh 60.1 | NS3 helicase cf inactive | DNA FID counter-2 inactive
CN(C)/C=C1\C(=O)N(c2ccc([N+](=O)[O-])cc2)N=C1c1ccccc1	HCV NS3 hel inh 40.0 | NS3 helicase cf 53.3 | DNA FID counter-2 inactive
Cc1ccccc1-c1nnn(CC(=O)NCc2ccc3c(c2)OCO3)n1	none
COc1ccc2oc(=O)c(-c3nnc(NCc4ccco4)s3)cc2c1	HCV NS3 hel inh 37.2 | NS3 helicase cf inactive | DNA FID counter-2 inactive

From PubChem BioAssay
